Test results published in ChEMBL document CHEMBL5226362, “Screening for Cyclotides in Sri Lankan Medicinal Plants: Discovery, Characterization, and Bioactivity Screening of Cyclotides from Geophila repens” (J Nat Prod, 2023).
Converted amounts (≈) assume the structure as drawn. The source made the active and inactive calls. The rule behind the calls is not given here. Where a SMILES comes first, the peptide text is derived from it. Bridges are numbered along the chain shown (N, C = ends).

How the values were obtained:
[1] = tested on: U-937; assay: Cytotoxicity against human U-937 cells assessed as cell survival at 20 uM incubated for 72 hrs by FMCA assay; type: functional, cell-based
In short: (§1)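 FMCA with U937 human lymphoma cells, about 20 000 cells/well, exposed to 2-fold peptide dilutions for 72 h at 37 °C in 5% CO₂. Cells were washed with PBS and given FDA in Q2 buffer (NaCl/HEPES, pH 7.4) for 40 min at 37 °C. Fluorescence was read at ex 485/em 538 nm. Viability was expressed as % of control after blank subtraction; IC50 came from a variable-slope sigmoidal fit against log concentration.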

[2] = tested on: Pseudomonas aeruginosa; assay: Antibacterial activity against Pseudomonas aeruginosa ATCC 27853 assessed as inhibition of bacterial growth at 6 to 12 hrs by dilution method; type: functional; details: time 6-12 hrs
In short: (§2)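 Broth-free microdilution MIC assay. Microbes were grown overnight in 3% TSB at 37 °C, washed twice and resuspended in Tris buffer, then adjusted by A600 to 1 × 10⁶ cells/mL (about 50 000 cells/well). Cells were mixed 1:1 with 2-fold serial dilutions of peptide in Tris buffer (highest tested 32.5 μM) and held 5 h. Then 20% TSB was added and plates incubated 6–12 h at 37 °C, depending on organism. MIC was read as the lowest concentration giving 100% growth inhibition. Run in triplicate.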

[3] = tested on: Staphylococcus aureus; assay: Antibacterial activity against Staphylococcus aureus ATCC 29213 assessed as inhibition of bacterial growth at 6 to 12 hrs by dilution method; type: functional; details: time 6-12 hrs; in short: as §2
[4] = tested on: Candida albicans; assay: Antibacterial activity against Candida albicans ATCC 90028 assessed as inhibition of bacterial growth at 6 to 12 hrs by dilution method; type: functional; details: time 6-12 hrs; in short: as §2
[5] = tested on: Cell membrane; assay: Induction of bacterial inner membrane permeabilization in Escherichia coli assessed as carboxyfluorescein leakage measured for 45 mins by fluorescence based microplate reader assay; type: subcellular
In short: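 Liposomes were made from E. coli polar lipid extract loaded with 100 mM carboxyfluorescein in 10 mM Tris, pH 7.4, extruded through 100 nm membranes and gel-filtered. They were added at 10 μM final lipid to 2-fold peptide dilutions in Tris at 37 °C, with no cumulative additions. Dequenching was monitored for 45 min and normalized to 0.16% Triton X-100 after baseline subtraction. Values are the mean ± SD of triplicates; EC50 came from a variable-slope sigmoidal fit against log concentration.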

[6] = tested on: U-937; assay: Cytotoxicity against human U-937 cells assessed as inhibition of cell growth incubated for 72 hrs by FMCA assay; type: functional, cell-based; details: U-937, 72 h
In short: as §1, with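 “°C.” for “°C. Fluorescence was read at ex 485/em 538 nm.”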

SMILES | Activity [1] | MIC [2] [µM] | MIC [3] [µM] | MIC [4] [µM] | EC50 [5] [µM] | IC50 [6] [µM]
CC[C@H](C)[C@@H]1NC(=O)[C@H](C(C)C)NC(=O)[C@H]([C@@H](C)O)NC(=O)[C@H]([C@@H](C)O)NC(=O)[C@H]([C@@H](C)CC)NC(=O)[C@H]2CSSC[C@@H]3NC(=O)[C@H](C(C)C)NC(=O)[C@H](CCCCN)NC(=O)[C@H](CC(=O)O)NC(=O)[C@H](CCCCN)NC(=O)[C@@H]4CSSC[C@H](NC(=O)[C@H](CO)NC(=O)[C@H](CCC(=O)O)NC(=O)CNC(=O)[C@H](CSSC[C@@H](NC(=O)CNC1=O)C(=O)N[C@@H](CO)C(=O)N4)NC(=O)[C@@H]1CCCN1C(=O)[C@H](C(C)C)NC(=O)CNC(=O)[C@H](CC(N)=O)NC(=O)[C@H]([C@@H](C)O)NC(=O)[C@H](Cc1ccc(O)cc1)NC3=O)C(=O)N[C@@H](C(C)C)C(=O)N[C@@H](Cc1ccccc1)C(=O)N[C@@H]([C@@H](C)CC)C(=O)N1CCC[C@H]1C(=O)N2 | Active | > 10 | > 10 | > 10 | 0.16 | –
CC[C@H](C)[C@@H]1NC(=O)[C@H](Cc2ccccc2)NC(=O)[C@H](C(C)C)NC(=O)[C@@H]2CSSC[C@@H]3NC(=O)[C@H](CO)NC(=O)[C@H]4CSSC[C@H](NC(=O)[C@@H]5CCCN5C(=O)[C@H](C(C)C)NC(=O)CNC(=O)[C@H](CC(N)=O)NC(=O)[C@H](CC(N)=O)NC(=O)[C@H](Cc5ccc(O)cc5)NC(=O)[C@H](CSSC[C@H](NC(=O)[C@@H]5CCCN5C1=O)C(=O)N[C@@H](Cc1ccccc1)C(=O)N[C@@H]([C@@H](C)O)C(=O)N[C@@H]([C@@H](C)O)C(=O)N[C@@H](C(C)C)C(=O)N[C@@H](C(C)C)C(=O)NCC(=O)N4)NC(=O)[C@H](C(C)C)NC(=O)[C@H](CCCCN)NC(=O)[C@H](CC(=O)O)NC(=O)[C@H](CCCCN)NC3=O)C(=O)NCC(=O)N[C@@H](CCC(=O)O)C(=O)N[C@@H](CO)C(=O)N2 | Active | > 10 | > 10 | > 10 | 0.16 | –
CC[C@H](C)[C@@H]1NC(=O)CNC(=O)[C@H](CC(N)=O)NC(=O)[C@H]([C@@H](C)CC)NC(=O)[C@H](Cc2ccc(O)cc2)NC(=O)[C@@H]2CSSC[C@H]3NC(=O)CNC(=O)[C@H](Cc4ccccc4)NC(=O)[C@H](Cc4ccc(O)cc4)NC(=O)[C@H](C)NC(=O)[C@@H]4CSSC[C@H](NC(=O)[C@H](CO)NC(=O)[C@H](CSSC[C@H](NC(=O)[C@H](C)NC1=O)C(=O)NCC(=O)N[C@@H](CCC(=O)O)C(=O)N[C@@H](CO)C(=O)N4)NC(=O)CNC(=O)[C@@H]1CCCN1C(=O)[C@H]([C@@H](C)CC)NC(=O)[C@H](Cc1c[nH]c4ccccc14)NC3=O)C(=O)N[C@@H](CCCCN)C(=O)N[C@@H](CC(=O)O)C(=O)N[C@@H](CCCCN)C(=O)N[C@@H](C(C)C)C(=O)N2 | Active | > 10 | > 10 | > 10 | 0.14 | –
CC[C@H](C)[C@@H]1NC(=O)[C@H](C)NC(=O)[C@H](CO)NC(=O)[C@H](CO)NC(=O)[C@H]([C@@H](C)CC)NC(=O)[C@@H]2CSSC[C@@H]3NC(=O)[C@H](C(C)C)NC(=O)[C@H](CCCCN)NC(=O)[C@H](CO)NC(=O)[C@H](CCCCN)NC(=O)[C@@H]4CSSC[C@H](NC(=O)[C@H](CO)NC(=O)[C@H](CCC(=O)O)NC(=O)CNC(=O)[C@H](CSSC[C@H](NC(=O)CNC1=O)C(=O)N[C@@H](CO)C(=O)N4)NC(=O)[C@@H]1CCCN1C(=O)[C@H]([C@@H](C)CC)NC(=O)CNC(=O)[C@H](CC(N)=O)NC(=O)[C@H](CCCNC(=N)N)NC(=O)[C@H](Cc1ccc(O)cc1)NC3=O)C(=O)N[C@@H](C(C)C)C(=O)N[C@@H](Cc1c[nH]c3ccccc13)C(=O)N[C@@H]([C@@H](C)CC)C(=O)N1CCC[C@H]1C(=O)N2 (cyclo(AIGCSCKSKVCYRNGIPCGESCVWIPCISS); disulfide 4-18, 6-22, 11-27) | – | 10 (≈ 31.4 µg/mL) | > 10 | > 10 | – | 0.26
